Bioassay records (PubChem BioAssay)
Compounds with a hit are over-represented: about 3.1% of the library has one in this group of screens.
CHO parental Ca = signal in parental CHO cells, OX1R antagonist counter-screen | 0.63% of 330,000 active | inhibition, % at 5.6 µM | AID 463079 | parental CHO-K1, ATP-induced calcium, Fluo-8 fluorescence;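 active means inhibition above that plate's mean sample inhibition plus 3 SD, cut at about 26% in these data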;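 further: 0% = ATP-challenged DMSO wells and 100% = DMSO wells without ATP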
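Assay system: parental CHO cells; Read-out basis: percent inhibition of ATP-evoked calcium rise, normalized to controls; Benchmarks: ATP and no-ATP DMSO wells; Compound dosing: single nominal dose of 5.6 µM per compound; Signal: Fluo-8 calcium dye fluorescence; Also added: ATP as calcium-mobilizing challenge; Repeats: singlicate.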
OX1R antag-1 = human HCRTR1 antagonism | CHO/OX1R cells, Fluo-8 calcium fluorescence, orexin A | 0.43% of 330,000 active | inhibition, % at 5 µM | O43613;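 active means inhibition above its plate's threshold, mean inhibition of all tested compounds on the plate plus 3 SD, cut at about 37% in these data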;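 further: 0% = orexin A challenge wells and 100% = SB-334867-A antagonist wells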
GPR7 antag = blocks human GPR7 receptor signaling. GPR7-expressing cells, fluorescence antagonist assay. AID 1861. P48145. 1.1% of 290,000 active. inhibition, % at 4.4 µM; in the data active means inhibition above about 16%, passing the limit was not always enough;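 further: cells stimulated with the agonist NPW; 0% = agonist with vehicle and 100% = vehicle without agonist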
OX1R antag-2 = antagonists of human orexin 1 receptor (OX1R). O43613. OX1R-expressing cells, FRET antagonist read-out. inhibition, % at 6.6 µM. 1.8% of 330,000 active. AID 485270; in the data active means inhibition mostly above about 38%, no sharp cut-off; inactive means mostly below about 40%;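 further: 0% = agonist challenge alone and 100% = reference antagonist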
GalR3 antag = blocks the human galanin receptor 3; O60755; HEK293 GalR3-CNG cAMP membrane potential fluorescence; galR3 body fused to GalR1 C-terminus; inhibition, % at 3 µM; 0.44% of 360,000 active; AID 651719;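 active means inhibition above the screen-wide average plus 3 SD, cut at about 13% in these data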;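 further: forskolin and galanin both at EC90 stimulate the cells; cAMP rise reported by CNG channel membrane potential dye signal; 0% = forskolin plus galanin with DMSO and 100% = forskolin alone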
Target sequence (O60755 1-299 limits assumed): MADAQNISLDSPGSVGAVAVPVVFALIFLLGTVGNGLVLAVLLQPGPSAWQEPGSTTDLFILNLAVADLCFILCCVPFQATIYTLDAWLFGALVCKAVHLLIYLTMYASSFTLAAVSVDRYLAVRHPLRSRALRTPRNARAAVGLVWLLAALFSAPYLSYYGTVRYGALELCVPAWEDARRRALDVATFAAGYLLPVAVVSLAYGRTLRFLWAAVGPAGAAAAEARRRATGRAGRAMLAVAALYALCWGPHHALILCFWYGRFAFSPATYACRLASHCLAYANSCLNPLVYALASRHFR
GPR7 antag conf = human GPR7 antagonism, confirmation assay. inhibition, % at 4.4 µM. GPR7-expressing cells, calcium fluorescence antagonist mode. shares compounds with GPR7 antag. 52% of 2,400 active; in the data active means inhibition above about 24%;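 further: stimulated with the GPR7 agonist NPW; 0% = agonist plus vehicle and 100% = vehicle alone without agonist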
MCHR1 antagonist = MCHR1 (human) antagonism in GPR7 counter-screen. shares compounds with GPR7 antag. MCHR1-expressing cells, fluorescence antagonist assay. inhibition, % at 4.4 µM. 62% of 2,400 active. AID 2148; in the data active means inhibition above about 22%;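 further: 0% = vehicle with agonist and 100% = vehicle without agonist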
* marks the source's active call; other numbers are inactive results; nt = not tested or not shown.

SMILES | CHO parental Ca | OX1R antag-1 | GPR7 antag | OX1R antag-2 | GalR3 antag | GPR7 antag conf | MCHR1 antagonist
CN(/N=C/c1ccc(-c2ccc([N+](=O)[O-])cc2)o1)c1ccccc1 | 53* | 60* | 45* | 28 | -5 | 56* | 71*
CCN(C1CCS(=O)(=O)C1)S(=O)(=O)c1ccc2ccccc2c1 (centres undefined) | -9 | -19 | nt | 10 | -5 | nt | nt
CSCCC(NS(=O)(=O)c1ccc(Cl)cc1)C(=O)OCc1cccc(Cl)c1 (centres undefined) | 41* | -12 | -4 | 12 | -5 | nt | nt
Cc1nn(CC(=O)Nc2ccccc2C(F)(F)F)c(=O)c2cccn12 | -9 | -5 | 31* | 8 | -7 | 9 | 1
COc1cc(OC)c2c(c1)S(=O)(=O)C(c1ccccc1)=C2N | -11 | -11 | 7 | 12 | -6 | nt | nt
O=C(CNC(=O)c1ccc(Br)o1)Nc1ccc(F)c(S(=O)(=O)N2CCOCC2)c1 | nt | nt | nt | nt | -5 | nt | nt
CC(NC(=O)Nc1ccc(F)cc1)C(c1cccs1)N1CCCC1 (centres undefined) | -8 | -15 | 2 | 21 | -2 | nt | nt
O=C(c1ccc(N2CCN(C(=O)c3ccccc3Br)CC2)cc1)c1cccc(F)c1 | 14 | 8 | 28* | 34 | -3 | 4 | 69*
CC(C)n1c(-c2ccco2)csc1=Nc1cccnc1 | 48* | 36 | 30* | 74* | -8 | 36* | 52*
CCOc1ccc(NC(=O)CCc2c(C)nn(-c3ccc(N4CCCCC4)nn3)c2C)cc1 | -31 | -36 | -12 | 6 | 4 | nt | nt
COc1ccc(OCC(O)Cn2c(=N)n(Cc3ccccc3)c3ccccc32)cc1 (centres undefined) | -12 | -7 | 38* | 8 | -8 | 31* | 57*
O=C(c1cccc(S(=O)(=O)Nc2ccc(Br)cc2)c1)N1CCCC1 | -21 | -30 | nt | 19 | -1 | nt | nt
O=C(CCCn1c(=O)oc2ccccc21)NC1CCCCCC1 | -18 | -26 | 21* | 11 | nt | -10 | -4
Cc1cc(C)c2c(c1)c1nnc(SCCN3CCOCC3)nc1n2C | nt | nt | -7 | nt | -1 | nt | nt
O=C(CCn1ccc2ccccc21)Nc1ccc(N2CCOCC2)cc1 | -4 | -7 | 30* | 5 | -3 | -1 | 5
CCOC(=O)C1CCN(C(=O)c2ccc(C)o2)CC1 | -5 | -3 | nt | -3 | -3 | nt | nt
NC(=O)CSc1nnc(-c2ccccn2)n1Cc1ccco1 | -24 | -14 | -12 | 14 | -6 | nt | nt
COc1ccc(C=O)cc1COc1ccc2c(c1)OCO2 | nt | nt | nt | nt | -5 | nt | nt
COc1cc(C2c3sc(=O)[nH]c3SC3C4CCC(C4)C23)ccc1O (centres undefined) | -19 | -17 | 27* | 12 | -10 | -18 | 15
CN(C)c1ccc(/C=C(\C#N)C(=O)Nc2nc3c(s2)CCN(Cc2ccccc2)C3)cc1 | 0 | 23 | 26* | 3 | -5 | 33* | 31*
CC(OC(=O)c1cc(=O)[nH]c2ccccc12)C(=O)Nc1ccccc1F (centres undefined) | -12 | -4 | nt | 22 | -4 | nt | nt
COc1cc(C(=O)COC(=O)C2CC2(Cl)Cl)cc(OC)c1OC (centres undefined) | -20 | -25 | nt | 14 | -6 | nt | nt
CC(C)=NOCC(=O)Nn1c(COc2c(C)cccc2C)nc2ccccc2c1=O | -13 | -33 | 26* | 5 | -5 | -16 | -3
CCOC(=O)[C@@H]1[C@H]2COc3ccccc3[C@@H]2N2C(=O)N(c3ccc(C(F)(F)F)cc3)C(=O)[C@@]12C | -17 | -19 | nt | 3 | -6 | nt | nt
COc1ccc(C(=O)N2CCCCCC2)cc1OC1CCN(C(C)=O)CC1 | 0 | 0 | -13 | 11 | -2 | nt | nt
CC1CCN(c2nc(CN3CCCCC3)nc3scc(-c4ccccc4)c23)CC1 | -17 | -26 | 23* | 11 | -4 | 32* | 32*
